What was measured:
Enterovirus A71 = assay: Antiviral activity against Enterovirus A71 infected in monkey LLC-MK2 cells assessed as protection against virus-induced cytopathic effect after 3 to 4 days by crystal violet staining-based spectrophotometric method; type: functional, cell-based; conditions: Enterovirus A
Outline: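 EV-A71 was tested in LLC-MK2 cells grown in DMEM with 10% FBS, penicillin, streptomycin and glutamine, at a low MOI preset to give full CPE in 3–4 days. Compound was dissolved in DMSO and diluted 2-fold, in triplicate. Cells were fixed with formaldehyde when control CPE was maximal, then stained with crystal violet and read at OD590. EC50 came from a 7-point four-parameter or sigmoidal fit.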

Coxsackievirus B3 = assay: Antiviral activity against Coxsackievirus B3 infected in human HeLa-RW cells assessed as protection against virus-induced cytopathic effect after 3 to 4 days by crystal violet staining-based spectrophotometric method; type: functional, cell-based; conditions: Enterovirus B
Outline: (§1)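 HeLa-RW cells grown in DMEM with penicillin, streptomycin, glutamine and 10% FBS. They were infected at a low MOI pre-set to give full CPE in 3-4 days. Compound in DMSO was added as serial 2-fold dilutions (7 points), each in triplicate. When control CPE was maximal, cells were fixed with 4% formaldehyde, stained with 0.25% crystal violet and read at OD590. EC50 came from a four-parameter or sigmoidal fit.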

Poliovirus 1 = assay: Antiviral activity against Poliovirus 1 infected in human HeLa-RW cells assessed as protection against virus-induced cytopathic effect after 3 to 4 days by crystal violet staining-based spectrophotometric method; type: functional, cell-based; conditions: Enterovirus C; outline: as §1
Poliovirus 3 = assay: Antiviral activity against Poliovirus 3 infected in human HeLa-RW cells assessed as protection against virus-induced cytopathic effect after 3 to 4 days by crystal violet staining-based spectrophotometric method; type: functional, cell-based; conditions: Enterovirus C; outline: as §1
LLC-MK2 = assay: Cytotoxicity against monkey LLC-MK2 cells after 3 to 4 days by crystal violet staining-based spectrophotometric method; type: cell-based, Macaca mulatta; conditions: rhesus monkey
Outline: (§2)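 Uninfected cells (HeLa-RW or LLC-MK2, in DMEM with penicillin, streptomycin, glutamine and 10% FBS) were exposed to serial 2-fold compound dilutions for the same period as the CPE assay. They were then fixed with formaldehyde, stained with crystal violet and read by OD590 spectrophotometry to derive CC50. Values are means ± s.d. of 3 experiments, or the average of triplicates in one.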

[1] = Cytotoxicity against human HeLa-RW cells after 3 to 4 days by crystal violet staining-based spectrophotometric method; type: cell-based; conditions: hela-rw; outline: as §2
[2] = Selectivity index, ratio of CC50 for monkey LLC-MK2 cells to EC50 for Enterovirus A71; type: toxicity; conditions: read-out: Ratio CC50/EC50
Outline: (§3)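 LLC-MK2 cells in DMEM with 10% FBS were used for both arms. For EC50, cells were infected with EV-A71 at a low MOI giving full CPE in 3–4 days and exposed to 2-fold compound dilutions, in triplicate. For CC50, uninfected cells got 2-fold dilutions for the same period. Both arms were formaldehyde-fixed, crystal violet-stained and read at OD590.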

[3] = Selectivity index, ratio of CC50 for human HeLa-RW cells to EC50 for Coxsackievirus B3; type: toxicity; conditions: read-out: Ratio CC50/EC50
Outline: as §3, with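 “HeLa-RW” for “LLC-MK2”, “CVB3-H3” for “EV-A71”, “triplicate, with a 7-point fit.” for “triplicate.”, “fixed,” for “formaldehyde-fixed,”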

[4] = Selectivity index, ratio of CC50 for human HeLa-RW cells to EC50 for Poliovirus 1; type: toxicity; conditions: read-out: Ratio CC50/EC50
Outline: (§4)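 HeLa-RW cells grown in DMEM with penicillin, streptomycin, glutamine and 10% FBS were infected at a low MOI chosen to give full CPE in 3-4 days. Serial 2-fold compound dilutions from DMSO stocks were tested in triplicate. When control CPE was maximal, cells were formaldehyde-fixed, crystal violet-stained and read at OD590. EC50 came from a 7-point curve. CC50 used uninfected cells over the same period.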

[5] = Selectivity index, ratio of CC50 for human HeLa-RW cells to EC50 for Poliovirus 3; type: toxicity; conditions: read-out: Ratio CC50/EC50; outline: as §4

In the case of `CC(C)n1ncc2c(C(=O)Nc3ccccc3F)cc(-c3cccs3)nc21`, the EC50 (Enterovirus A71) is reported as 2300 nM, the EC50 (Coxsackievirus B3) is reported as 1400 nM and the EC50 (Poliovirus 1) is reported as 7 µM. The EC50 (Poliovirus 3) was 7 µM, the CC50 (LLC-MK2) was 50 µM and the CC50 [1] was 12.5 µM. For the same molecule, the selectivity ratio [2] was 21.7, the selectivity ratio [3] was 8.9 and the selectivity ratio [4] was 1.8. It also gave a selectivity ratio [5] of 1.8.

With `CC(C)n1ncc2c(C(=O)Nc3cncnc3)cc(-c3cccs3)nc21` the EC50 (Enterovirus A71) was 400 nM, the EC50 (Coxsackievirus B3) was 700 nM and the EC50 (Poliovirus 1) was 10 µM. The EC50 (Poliovirus 3) was 10 µM, the CC50 (LLC-MK2) was 20 µM and the CC50 [1] was 18 µM. For the same molecule, the selectivity ratio [2] was 50, the selectivity ratio [3] was 25.7 and the selectivity ratio [4] was 1.8. It also gave a selectivity ratio [5] of 1.8.

Molecule `CC(C)n1ncc2c(C(=O)N3CCc4cc(F)ccc43)cc(-c3cccs3)nc21` has an EC50 (Enterovirus A71) of 1300 nM, an EC50 (Coxsackievirus B3) of 1900 nM and an EC50 (Poliovirus 1) of 10 µM. For the same molecule, the EC50 (Poliovirus 3) was 10 µM, the CC50 (LLC-MK2) was greater than 200 µM and the CC50 [1] was 18.8 µM. It also gave a selectivity ratio [2] greater than 153, a selectivity ratio [3] of 9.9 and a selectivity ratio [4] of 1.9. The selectivity ratio [5] was 1.9.

In the case of `CC(C)n1ncc2c(C(=O)Nc3cccc(C(N)=O)c3)cc(-c3cccs3)nc21`, the EC50 (Enterovirus A71) is reported as 800 nM, the EC50 (Coxsackievirus B3) is reported as 700 nM and the EC50 (Poliovirus 1) is reported as 6.3 µM. The EC50 (Poliovirus 3) was 6.3 µM, the CC50 (LLC-MK2) was 25 µM and the CC50 [1] was 18 µM. It also gave a selectivity ratio [2] of 31.3, a selectivity ratio [3] of 25.7 and a selectivity ratio [4] of 2.9. For the same molecule, the selectivity ratio [5] was 2.9.

`CC(C)n1ncc2c(C(=O)Nc3cccnc3)cc(-c3cccs3)nc21` showed an EC50 (Enterovirus A71) of 500 nM, an EC50 (Coxsackievirus B3) of 400 nM and an EC50 (Poliovirus 1) of 10 µM. For the same molecule, the EC50 (Poliovirus 3) was 10 µM, the CC50 (LLC-MK2) was greater than 200 µM and the CC50 [1] was 25 µM. It also gave a selectivity ratio [2] greater than 400, a selectivity ratio [3] of 62.5 and a selectivity ratio [4] of 2.5. For the same molecule, the selectivity ratio [5] was 2.5.

`CC(C)n1ncc2c(C(=O)Nc3cc(C(N)=O)ccc3F)cc(-c3cccs3)nc21` gave an EC50 (Enterovirus A71) of 500 nM, an EC50 (Coxsackievirus B3) of 800 nM and an EC50 (Poliovirus 1) of 5 µM. It also gave an EC50 (Poliovirus 3) of 5 µM, a CC50 (LLC-MK2) of 25 µM and a CC50 [1] of 18.8 µM. For the same molecule, the selectivity ratio [2] was 50, the selectivity ratio [3] was 23.5 and the selectivity ratio [4] was 3.8. It also gave a selectivity ratio [5] of 3.8.
